Assay results from ChEMBL document CHEMBL4043093, “2-Oxo-3, 4-dihydropyrimido[4, 5-d]pyrimidinyl derivatives as new irreversible pan fibroblast growth factor receptor (FGFR) inhibitors” (Eur J Med Chem, 2017).

Key:
[1] = target: Phosphatidylinositol 4-kinase beta (Homo sapiens) (UniProt Q9UBF8); experiment: Inhibition of wild-type human full length PIK4CB (M1 to M828 residues) expressed in HEK293 cells assessed as residual activity at 1000 nM after 30 mins by Kinomescan method relative to control; format: cell-based
Phosphatidylinositol 4-kinase beta (Homo sapiens), sequence (Q9UBF8 2-816 limits assumed): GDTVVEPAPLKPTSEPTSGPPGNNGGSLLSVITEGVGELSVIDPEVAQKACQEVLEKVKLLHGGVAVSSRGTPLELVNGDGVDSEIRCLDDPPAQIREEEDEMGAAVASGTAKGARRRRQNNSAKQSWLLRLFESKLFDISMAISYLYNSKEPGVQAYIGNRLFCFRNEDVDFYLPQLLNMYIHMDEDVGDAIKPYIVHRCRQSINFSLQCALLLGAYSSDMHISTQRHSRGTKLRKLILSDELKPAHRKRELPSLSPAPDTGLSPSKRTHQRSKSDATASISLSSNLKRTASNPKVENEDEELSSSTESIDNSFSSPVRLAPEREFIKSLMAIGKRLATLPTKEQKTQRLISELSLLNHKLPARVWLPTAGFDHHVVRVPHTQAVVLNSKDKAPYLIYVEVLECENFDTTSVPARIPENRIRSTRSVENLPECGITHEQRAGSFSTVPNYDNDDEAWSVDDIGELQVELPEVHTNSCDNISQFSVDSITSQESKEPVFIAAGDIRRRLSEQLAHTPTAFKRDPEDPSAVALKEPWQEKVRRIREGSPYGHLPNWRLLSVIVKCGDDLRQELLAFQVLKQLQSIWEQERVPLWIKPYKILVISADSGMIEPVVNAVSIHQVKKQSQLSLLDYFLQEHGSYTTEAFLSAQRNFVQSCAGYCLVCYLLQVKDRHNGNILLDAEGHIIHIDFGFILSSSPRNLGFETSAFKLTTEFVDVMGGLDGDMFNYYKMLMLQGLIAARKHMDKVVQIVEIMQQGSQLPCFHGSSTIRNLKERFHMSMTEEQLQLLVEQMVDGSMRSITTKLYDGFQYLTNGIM
Outline: (§1)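 Single-concentration screen at 1 µM across a 456-kinase KINOMEscan panel. The read-out is Percent Control for each kinase.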

[2] = target: Fibroblast growth factor receptor 3 (Homo sapiens, UniProt P22607); experiment: Inhibition of human recombinant His-tagged FGFR3 cytoplasmic domain (399 to 806 residues) expressed in baculovirus using Tyr-4 peptide after 1 hr by FRET-based Z'-Lyte assay
Fibroblast growth factor receptor 3, sequence (P22607 whole entry, the tested form may be a part): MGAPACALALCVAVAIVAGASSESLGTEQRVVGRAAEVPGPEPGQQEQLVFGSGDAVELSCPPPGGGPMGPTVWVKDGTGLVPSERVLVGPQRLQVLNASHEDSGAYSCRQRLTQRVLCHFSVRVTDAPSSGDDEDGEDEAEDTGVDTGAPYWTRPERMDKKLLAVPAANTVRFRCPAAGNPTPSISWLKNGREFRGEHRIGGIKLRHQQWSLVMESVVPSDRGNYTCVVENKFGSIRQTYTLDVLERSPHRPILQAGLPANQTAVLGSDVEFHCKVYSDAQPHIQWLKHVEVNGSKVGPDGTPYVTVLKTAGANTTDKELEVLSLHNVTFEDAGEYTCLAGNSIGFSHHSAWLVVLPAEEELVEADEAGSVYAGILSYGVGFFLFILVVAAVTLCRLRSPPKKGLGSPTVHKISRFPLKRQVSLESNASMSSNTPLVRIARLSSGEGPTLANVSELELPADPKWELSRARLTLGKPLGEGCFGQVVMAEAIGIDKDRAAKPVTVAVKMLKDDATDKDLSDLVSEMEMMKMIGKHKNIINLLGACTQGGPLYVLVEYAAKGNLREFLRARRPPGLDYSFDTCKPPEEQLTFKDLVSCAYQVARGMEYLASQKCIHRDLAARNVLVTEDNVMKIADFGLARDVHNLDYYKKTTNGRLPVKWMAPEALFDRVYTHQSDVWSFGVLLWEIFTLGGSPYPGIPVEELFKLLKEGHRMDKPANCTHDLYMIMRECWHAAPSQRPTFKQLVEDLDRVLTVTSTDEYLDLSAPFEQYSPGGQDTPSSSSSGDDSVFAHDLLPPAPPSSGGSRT

[3] = target: Tyrosine-protein kinase receptor TYRO3 (Homo sapiens) (UniProt Q06418); experiment: Inhibition of wild-type human partial length TYRO3 (S497 to T814 residues) expressed in Escherichia coli BL21 assessed as residual activity at 1000 nM after 30 mins by Kinomescan method relative to control
Tyrosine-protein kinase receptor TYRO3 (Homo sapiens), sequence (Q06418 whole entry, the tested form may be a part): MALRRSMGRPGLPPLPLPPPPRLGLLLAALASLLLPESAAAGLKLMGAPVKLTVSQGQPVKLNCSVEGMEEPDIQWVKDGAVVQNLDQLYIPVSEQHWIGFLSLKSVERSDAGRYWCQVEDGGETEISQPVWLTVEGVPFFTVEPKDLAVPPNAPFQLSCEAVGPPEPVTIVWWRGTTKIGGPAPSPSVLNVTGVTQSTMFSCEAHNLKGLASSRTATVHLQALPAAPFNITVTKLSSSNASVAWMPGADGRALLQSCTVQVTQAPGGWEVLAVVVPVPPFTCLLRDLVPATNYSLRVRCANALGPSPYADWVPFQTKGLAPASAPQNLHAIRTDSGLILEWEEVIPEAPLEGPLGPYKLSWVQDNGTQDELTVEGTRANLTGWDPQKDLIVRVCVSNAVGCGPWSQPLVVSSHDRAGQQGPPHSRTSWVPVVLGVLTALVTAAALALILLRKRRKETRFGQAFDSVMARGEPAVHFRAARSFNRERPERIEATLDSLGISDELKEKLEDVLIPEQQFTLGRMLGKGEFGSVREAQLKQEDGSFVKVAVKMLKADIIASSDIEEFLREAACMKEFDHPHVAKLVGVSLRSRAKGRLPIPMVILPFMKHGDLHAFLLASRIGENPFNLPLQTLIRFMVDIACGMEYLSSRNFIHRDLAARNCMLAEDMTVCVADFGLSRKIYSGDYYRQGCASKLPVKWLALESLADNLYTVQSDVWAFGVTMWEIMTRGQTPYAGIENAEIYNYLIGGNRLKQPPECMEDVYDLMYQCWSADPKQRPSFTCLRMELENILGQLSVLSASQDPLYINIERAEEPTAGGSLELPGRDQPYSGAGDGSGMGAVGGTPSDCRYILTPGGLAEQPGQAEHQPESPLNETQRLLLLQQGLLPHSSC

[4] = target: Tyrosine-protein kinase SYK (Homo sapiens) (UniProt P43405); experiment: Inhibition of wild-type human partial length SYK (D354 to N635 residues) expressed in Escherichia coli BL21 assessed as residual activity at 1000 nM after 30 mins by Kinomescan method relative to control
[5] = target: Inhibitor of nuclear factor kappa-B kinase subunit epsilon (Homo sapiens) (UniProt Q14164); experiment: Inhibition of wild-type human full length IKK-epsilon (M1 to V716 residues) expressed in HEK293 cells assessed as residual activity at 1000 nM after 30 mins by Kinomescan method relative to control; format: cell-based; outline: as §1
Inhibitor of nuclear factor kappa-B kinase subunit epsilon (Homo sapiens), sequence (Q14164 whole entry, the tested form may be a part): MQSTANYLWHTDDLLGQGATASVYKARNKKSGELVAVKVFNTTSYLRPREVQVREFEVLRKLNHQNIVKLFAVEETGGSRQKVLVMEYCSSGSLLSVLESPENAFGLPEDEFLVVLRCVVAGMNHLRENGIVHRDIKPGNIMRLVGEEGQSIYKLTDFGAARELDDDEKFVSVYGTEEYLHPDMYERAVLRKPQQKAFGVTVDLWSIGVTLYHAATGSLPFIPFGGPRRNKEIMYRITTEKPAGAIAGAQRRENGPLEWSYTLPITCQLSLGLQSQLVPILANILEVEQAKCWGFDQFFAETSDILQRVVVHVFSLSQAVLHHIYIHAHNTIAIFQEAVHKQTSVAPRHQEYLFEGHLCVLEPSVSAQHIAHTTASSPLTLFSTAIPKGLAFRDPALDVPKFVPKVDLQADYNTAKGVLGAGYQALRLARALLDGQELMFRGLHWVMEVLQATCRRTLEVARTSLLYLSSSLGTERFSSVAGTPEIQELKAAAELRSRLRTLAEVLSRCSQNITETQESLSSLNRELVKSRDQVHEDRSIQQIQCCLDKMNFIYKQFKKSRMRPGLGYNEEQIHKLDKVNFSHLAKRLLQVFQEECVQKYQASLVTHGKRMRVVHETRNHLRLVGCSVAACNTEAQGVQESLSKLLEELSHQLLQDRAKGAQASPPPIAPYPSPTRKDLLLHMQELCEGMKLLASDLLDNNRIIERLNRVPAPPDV

SW780 = experiment: Antiproliferative activity against human FGFR3-amplified SW780 cells after 5 days by SRB assay; details: SW780, 120 h
[6] = target: Tyrosine-protein kinase JAK2 (Homo sapiens) (UniProt O60674); experiment: Inhibition of wild-type human partial length JAK2 JH1 catalytic domain (A829 to G1132 residues) expressed in HEK293 cells assessed as residual activity at 1000 nM after 30 mins by Kinomescan method relative to control; format: cell-based
Tyrosine-protein kinase JAK2 (Homo sapiens), sequence (O60674 whole entry, the tested form may be a part): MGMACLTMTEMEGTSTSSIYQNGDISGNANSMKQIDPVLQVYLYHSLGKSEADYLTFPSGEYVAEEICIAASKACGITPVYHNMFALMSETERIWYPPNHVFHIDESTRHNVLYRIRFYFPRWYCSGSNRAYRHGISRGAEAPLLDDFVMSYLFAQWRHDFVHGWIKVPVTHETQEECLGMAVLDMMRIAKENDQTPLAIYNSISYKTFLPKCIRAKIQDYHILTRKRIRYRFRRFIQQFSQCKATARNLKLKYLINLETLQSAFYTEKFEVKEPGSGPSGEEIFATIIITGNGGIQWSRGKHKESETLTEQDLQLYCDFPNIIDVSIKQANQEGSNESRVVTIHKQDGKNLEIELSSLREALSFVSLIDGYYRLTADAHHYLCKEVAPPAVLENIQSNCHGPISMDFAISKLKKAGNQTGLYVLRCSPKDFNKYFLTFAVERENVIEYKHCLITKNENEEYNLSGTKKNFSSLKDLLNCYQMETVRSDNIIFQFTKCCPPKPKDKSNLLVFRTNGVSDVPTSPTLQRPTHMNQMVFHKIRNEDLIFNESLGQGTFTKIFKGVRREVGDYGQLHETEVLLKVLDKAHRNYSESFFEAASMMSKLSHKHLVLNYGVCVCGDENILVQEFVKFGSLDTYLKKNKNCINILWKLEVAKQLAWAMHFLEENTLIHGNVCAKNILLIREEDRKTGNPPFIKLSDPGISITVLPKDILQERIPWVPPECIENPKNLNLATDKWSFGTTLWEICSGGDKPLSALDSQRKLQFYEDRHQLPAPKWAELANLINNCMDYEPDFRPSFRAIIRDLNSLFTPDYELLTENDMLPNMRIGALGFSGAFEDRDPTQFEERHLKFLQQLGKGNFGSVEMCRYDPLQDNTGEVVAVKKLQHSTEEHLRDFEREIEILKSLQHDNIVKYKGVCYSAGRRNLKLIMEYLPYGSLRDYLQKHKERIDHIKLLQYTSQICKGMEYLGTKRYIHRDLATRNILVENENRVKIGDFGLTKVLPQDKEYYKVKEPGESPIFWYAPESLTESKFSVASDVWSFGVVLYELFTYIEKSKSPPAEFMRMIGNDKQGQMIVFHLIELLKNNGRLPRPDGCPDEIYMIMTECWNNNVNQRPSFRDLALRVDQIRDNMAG

COc1cc(OC)c(Cl)c(N2Cc3cnc(Nc4ccc(F)cc4)nc3N(C3CCN(C(=O)/C=C/CN(C)C)CC3)C2=O)c1Cl
Activity [1]: 96% | IC50 [2]: 5.07 nM | Activity [3]: 57% | Activity [4]: 100% | Activity [5]: 100% | IC50 (SW780): 16.1 nM | Activity [6]: 100%
